The results in this text go back to ChEMBL document CHEMBL2417369, “Synthesis and evaluation of heteroaryl substituted diazaspirocycles as scaffolds to probe the ATP-binding site of protein kinases” (Bioorg Med Chem, 2013).

The target in assay [1] is T1, Serine/threonine-protein kinase BRSK1 (Homo sapiens) (UniProt Q8TDC3).
T1 sequence (whole entry): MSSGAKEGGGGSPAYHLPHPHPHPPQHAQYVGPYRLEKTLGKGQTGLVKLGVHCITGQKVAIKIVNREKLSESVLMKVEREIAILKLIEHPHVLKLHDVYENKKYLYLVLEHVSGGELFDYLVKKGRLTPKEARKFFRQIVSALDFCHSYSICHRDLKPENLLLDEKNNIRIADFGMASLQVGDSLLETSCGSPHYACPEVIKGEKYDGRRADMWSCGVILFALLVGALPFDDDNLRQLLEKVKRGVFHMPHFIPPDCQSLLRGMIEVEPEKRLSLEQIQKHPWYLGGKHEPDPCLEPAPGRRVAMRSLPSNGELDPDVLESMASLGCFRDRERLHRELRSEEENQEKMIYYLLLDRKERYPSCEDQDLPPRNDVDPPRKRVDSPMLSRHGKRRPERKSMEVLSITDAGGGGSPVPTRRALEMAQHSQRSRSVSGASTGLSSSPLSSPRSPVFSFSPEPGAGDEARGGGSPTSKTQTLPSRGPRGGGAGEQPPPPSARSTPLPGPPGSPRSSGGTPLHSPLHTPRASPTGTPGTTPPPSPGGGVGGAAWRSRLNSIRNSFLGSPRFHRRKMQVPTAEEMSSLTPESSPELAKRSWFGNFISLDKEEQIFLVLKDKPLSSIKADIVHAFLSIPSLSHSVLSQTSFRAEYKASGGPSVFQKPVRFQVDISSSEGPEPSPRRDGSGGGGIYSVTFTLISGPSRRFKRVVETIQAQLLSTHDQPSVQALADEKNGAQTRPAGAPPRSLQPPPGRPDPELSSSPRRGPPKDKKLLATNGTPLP
Kind of assay: Inhibition of BRSK1 (unknown origin) at 30 uM by microfluidic mobility shift assay relative to control. An outline of the steps:
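Single-point screen at 30 µM test compound across a 24-kinase panel in a microfluidic assay format. ATP was set near each enzyme's Km,[ATP]. […] The pan-AGC inhibitor H-89 served as an internal control on every assay plate.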

For assay [2], the target named is Mitogen-activated protein kinase 1 (Homo sapiens, UniProt P28482). Description: Inhibition of ERK2 (unknown origin) at 30 uM by microfluidic mobility shift assay relative to control. An outline of the steps: (§1)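 Single-point screen in a 24-enzyme kinase panel using a microfluidic assay. Each compound was tested at […] with ATP at roughly the Km for each enzyme. The pan-AGC inhibitor H-89 served as an internal control on every plate.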

In assay [3] the target is T2, Aurora kinase A (Homo sapiens) (UniProt O14965).
T2 sequence (whole entry): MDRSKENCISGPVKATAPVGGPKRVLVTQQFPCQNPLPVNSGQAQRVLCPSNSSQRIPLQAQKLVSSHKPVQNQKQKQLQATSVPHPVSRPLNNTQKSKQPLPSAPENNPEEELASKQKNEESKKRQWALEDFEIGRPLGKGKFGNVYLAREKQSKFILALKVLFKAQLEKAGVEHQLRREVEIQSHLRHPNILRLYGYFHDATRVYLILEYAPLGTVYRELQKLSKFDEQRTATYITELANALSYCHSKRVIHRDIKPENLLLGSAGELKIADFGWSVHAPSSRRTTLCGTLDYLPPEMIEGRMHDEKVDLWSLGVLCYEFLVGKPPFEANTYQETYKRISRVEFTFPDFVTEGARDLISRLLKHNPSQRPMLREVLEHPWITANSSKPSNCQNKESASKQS
Description: Inhibition of AURA (unknown origin) at 30 uM by microfluidic mobility shift assay relative to control. The procedure, abridged:
as §1

In assay [4] the target is Tyrosine-protein kinase Lck (Homo sapiens, UniProt P06239). Description: Inhibition of LCK (unknown origin) at 30 uM by microfluidic mobility shift assay relative to control. An outline of the steps:
as §1

For assay [5], the target named is Proto-oncogene tyrosine-protein kinase Src (Homo sapiens, UniProt P12931). Kind of assay: Inhibition of SRC (unknown origin) at 30 uM by microfluidic mobility shift assay relative to control. An outline of the steps: as §1
Assay [6] concerns the target Mitogen-activated protein kinase 3 (Homo sapiens, UniProt P27361). Kind of assay: Inhibition of ERK1 (unknown origin) at 30 uM by microfluidic mobility shift assay relative to control. An outline of the steps:
as §1

In assay [7] the target is Ribosomal protein S6 kinase alpha-1 (Homo sapiens, UniProt Q15418). Description: Inhibition of RSK1 (unknown origin) at 30 uM by microfluidic mobility shift assay relative to control. The procedure, abridged: as §1
Assay [8] addresses Tyrosine-protein kinase ABL1 (Homo sapiens, UniProt P00519). Description: Inhibition of ABL (unknown origin) at 30 uM by microfluidic mobility shift assay relative to control. The procedure, abridged:
as §1

Assay [9] has as its target T3, Protein kinase C epsilon type (Homo sapiens) (UniProt Q02156).
T3 sequence (whole entry): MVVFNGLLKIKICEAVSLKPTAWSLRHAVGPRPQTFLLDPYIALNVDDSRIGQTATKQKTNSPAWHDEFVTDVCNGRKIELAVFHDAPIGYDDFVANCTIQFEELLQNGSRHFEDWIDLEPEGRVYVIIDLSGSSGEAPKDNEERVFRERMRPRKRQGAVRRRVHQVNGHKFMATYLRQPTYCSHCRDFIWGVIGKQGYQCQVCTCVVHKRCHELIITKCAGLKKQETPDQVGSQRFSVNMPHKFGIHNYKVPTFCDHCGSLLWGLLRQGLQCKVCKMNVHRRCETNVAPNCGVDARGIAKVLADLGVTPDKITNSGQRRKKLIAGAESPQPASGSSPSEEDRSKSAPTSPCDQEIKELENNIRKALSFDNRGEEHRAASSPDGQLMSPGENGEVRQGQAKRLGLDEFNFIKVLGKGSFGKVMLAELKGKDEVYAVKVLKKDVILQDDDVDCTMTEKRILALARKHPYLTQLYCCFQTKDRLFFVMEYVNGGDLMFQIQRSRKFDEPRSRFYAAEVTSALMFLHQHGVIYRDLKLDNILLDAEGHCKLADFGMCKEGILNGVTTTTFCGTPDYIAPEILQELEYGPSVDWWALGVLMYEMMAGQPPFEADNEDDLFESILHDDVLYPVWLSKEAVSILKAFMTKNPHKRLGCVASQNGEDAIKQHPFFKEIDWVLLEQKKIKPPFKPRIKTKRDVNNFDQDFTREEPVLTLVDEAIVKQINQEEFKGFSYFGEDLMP
Kind of assay: Inhibition of PKCepsilon (unknown origin) at 30 uM by microfluidic mobility shift assay relative to control. The procedure, abridged: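 Single-point screen against a 24-kinase panel in a commercial microfluidic assay format. Compounds were tested at 30 µM, with ATP at approximately the Km,[ATP] of each enzyme. H-89 was included on each assay plate as an internal control.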

Tyrosine-protein kinase ABL1, sequence (P00519 whole entry): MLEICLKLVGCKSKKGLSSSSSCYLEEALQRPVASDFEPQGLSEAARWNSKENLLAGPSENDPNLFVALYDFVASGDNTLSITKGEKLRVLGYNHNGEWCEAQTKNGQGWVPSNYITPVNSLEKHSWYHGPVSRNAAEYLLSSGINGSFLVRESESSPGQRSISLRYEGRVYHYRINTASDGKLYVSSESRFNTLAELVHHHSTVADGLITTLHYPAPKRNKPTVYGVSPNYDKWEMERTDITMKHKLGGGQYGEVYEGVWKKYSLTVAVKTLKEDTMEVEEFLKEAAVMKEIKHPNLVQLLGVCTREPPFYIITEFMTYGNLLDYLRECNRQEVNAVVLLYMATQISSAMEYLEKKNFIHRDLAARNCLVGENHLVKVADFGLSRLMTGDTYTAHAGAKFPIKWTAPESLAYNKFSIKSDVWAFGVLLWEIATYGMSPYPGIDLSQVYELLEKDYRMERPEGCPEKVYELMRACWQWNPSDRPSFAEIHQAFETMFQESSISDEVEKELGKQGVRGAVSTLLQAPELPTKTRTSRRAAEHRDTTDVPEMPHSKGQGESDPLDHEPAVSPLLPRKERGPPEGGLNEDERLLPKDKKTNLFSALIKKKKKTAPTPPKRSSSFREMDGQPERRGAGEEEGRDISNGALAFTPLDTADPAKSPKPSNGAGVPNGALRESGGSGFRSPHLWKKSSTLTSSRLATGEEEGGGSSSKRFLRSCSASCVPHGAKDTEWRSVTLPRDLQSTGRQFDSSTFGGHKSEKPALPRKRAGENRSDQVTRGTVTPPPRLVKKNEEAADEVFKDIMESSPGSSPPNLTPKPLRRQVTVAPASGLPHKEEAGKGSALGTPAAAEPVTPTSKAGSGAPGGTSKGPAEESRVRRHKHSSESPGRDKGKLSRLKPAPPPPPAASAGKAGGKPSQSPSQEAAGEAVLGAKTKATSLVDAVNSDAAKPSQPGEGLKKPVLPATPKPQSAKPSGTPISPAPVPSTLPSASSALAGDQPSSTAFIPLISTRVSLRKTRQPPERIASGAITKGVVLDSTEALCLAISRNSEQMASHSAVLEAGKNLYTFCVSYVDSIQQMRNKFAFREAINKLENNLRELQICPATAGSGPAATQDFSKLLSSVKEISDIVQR
Mitogen-activated protein kinase 1, sequence (P28482 whole entry): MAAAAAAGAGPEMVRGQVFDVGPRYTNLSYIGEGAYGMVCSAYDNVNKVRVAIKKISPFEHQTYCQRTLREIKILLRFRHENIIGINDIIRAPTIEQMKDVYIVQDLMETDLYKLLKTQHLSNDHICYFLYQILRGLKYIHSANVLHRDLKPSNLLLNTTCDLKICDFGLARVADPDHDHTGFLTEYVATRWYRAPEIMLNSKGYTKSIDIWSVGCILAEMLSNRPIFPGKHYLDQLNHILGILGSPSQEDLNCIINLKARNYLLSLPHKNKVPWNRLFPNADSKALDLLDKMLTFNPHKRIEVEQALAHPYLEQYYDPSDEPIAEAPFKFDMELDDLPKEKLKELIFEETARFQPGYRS
Tyrosine-protein kinase Lck, sequence (P06239 2-509 limits assumed): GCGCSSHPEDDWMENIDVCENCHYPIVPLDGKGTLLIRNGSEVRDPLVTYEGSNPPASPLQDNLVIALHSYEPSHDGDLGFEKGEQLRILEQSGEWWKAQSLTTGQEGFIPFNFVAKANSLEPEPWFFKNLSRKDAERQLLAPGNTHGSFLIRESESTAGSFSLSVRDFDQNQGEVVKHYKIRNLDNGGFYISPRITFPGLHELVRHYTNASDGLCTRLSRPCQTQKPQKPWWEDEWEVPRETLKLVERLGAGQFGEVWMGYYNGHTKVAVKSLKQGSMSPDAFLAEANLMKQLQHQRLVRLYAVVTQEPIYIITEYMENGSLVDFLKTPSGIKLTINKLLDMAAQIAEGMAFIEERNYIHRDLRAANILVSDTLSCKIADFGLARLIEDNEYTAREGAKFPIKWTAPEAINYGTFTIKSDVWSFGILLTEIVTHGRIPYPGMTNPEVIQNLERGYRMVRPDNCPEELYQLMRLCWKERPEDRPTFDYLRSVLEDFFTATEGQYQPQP
Mitogen-activated protein kinase 3, sequence (P27361 whole entry): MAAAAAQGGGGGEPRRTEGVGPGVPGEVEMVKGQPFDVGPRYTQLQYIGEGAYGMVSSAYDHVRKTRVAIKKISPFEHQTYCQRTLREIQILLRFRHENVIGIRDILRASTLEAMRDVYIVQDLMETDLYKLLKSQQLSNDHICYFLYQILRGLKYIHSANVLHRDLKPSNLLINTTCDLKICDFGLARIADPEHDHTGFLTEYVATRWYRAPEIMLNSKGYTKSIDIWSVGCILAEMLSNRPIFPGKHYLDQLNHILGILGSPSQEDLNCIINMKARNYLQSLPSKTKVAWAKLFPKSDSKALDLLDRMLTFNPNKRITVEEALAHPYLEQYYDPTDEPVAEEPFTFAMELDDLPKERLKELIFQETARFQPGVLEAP
Proto-oncogene tyrosine-protein kinase Src, sequence (P12931 2-536 limits assumed): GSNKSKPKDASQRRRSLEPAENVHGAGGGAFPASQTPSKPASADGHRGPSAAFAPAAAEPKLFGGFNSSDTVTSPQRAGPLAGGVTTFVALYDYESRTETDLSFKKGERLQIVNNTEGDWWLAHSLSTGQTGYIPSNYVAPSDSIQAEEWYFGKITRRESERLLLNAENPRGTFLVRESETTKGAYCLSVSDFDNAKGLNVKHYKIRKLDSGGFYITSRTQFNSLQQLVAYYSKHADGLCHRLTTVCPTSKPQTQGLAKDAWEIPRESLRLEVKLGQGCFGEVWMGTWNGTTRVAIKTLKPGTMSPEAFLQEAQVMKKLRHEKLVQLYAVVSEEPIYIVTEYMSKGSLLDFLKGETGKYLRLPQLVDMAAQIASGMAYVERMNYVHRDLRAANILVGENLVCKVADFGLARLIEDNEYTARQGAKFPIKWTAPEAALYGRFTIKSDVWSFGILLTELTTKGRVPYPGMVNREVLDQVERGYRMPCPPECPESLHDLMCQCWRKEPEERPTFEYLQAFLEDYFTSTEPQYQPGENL
Ribosomal protein S6 kinase alpha-1, sequence (Q15418 whole entry): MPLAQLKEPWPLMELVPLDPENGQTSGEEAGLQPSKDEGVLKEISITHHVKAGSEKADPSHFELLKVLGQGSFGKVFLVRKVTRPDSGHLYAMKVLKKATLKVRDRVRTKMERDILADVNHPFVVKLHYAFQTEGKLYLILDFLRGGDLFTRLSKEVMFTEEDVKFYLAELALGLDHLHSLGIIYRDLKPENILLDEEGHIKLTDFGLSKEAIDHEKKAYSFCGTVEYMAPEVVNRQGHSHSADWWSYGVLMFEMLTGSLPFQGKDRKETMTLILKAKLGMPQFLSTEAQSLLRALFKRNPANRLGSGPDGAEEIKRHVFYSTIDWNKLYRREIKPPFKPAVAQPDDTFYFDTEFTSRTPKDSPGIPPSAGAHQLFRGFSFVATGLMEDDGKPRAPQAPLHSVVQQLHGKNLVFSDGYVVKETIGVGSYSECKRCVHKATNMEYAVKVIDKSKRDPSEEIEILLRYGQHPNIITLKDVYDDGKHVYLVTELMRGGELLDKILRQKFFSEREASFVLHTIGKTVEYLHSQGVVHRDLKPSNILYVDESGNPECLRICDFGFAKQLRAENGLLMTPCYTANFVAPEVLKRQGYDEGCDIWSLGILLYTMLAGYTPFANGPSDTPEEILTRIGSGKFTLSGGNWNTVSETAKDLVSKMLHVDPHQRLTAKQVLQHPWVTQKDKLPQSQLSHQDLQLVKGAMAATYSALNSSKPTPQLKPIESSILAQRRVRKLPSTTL

On to `c1ccc(CC2CCC3(CCN(c4ncnc5[nH]cnc45)CC3)NC2)cc1` (racemic), for which the inhibition stood at 10% in assay [1]; 41% in assay [2]; 89% in assay [3]; 44% in assay [4]; 33% in assay [5]; 31% in assay [6]. The inhibition in assay [7] amounted to 48%; in assay [8], 31%; in assay [9], 24%.

Take `c1ccc(CC2CCNC3(CCN(c4ncnc5[nH]cnc45)CC3)C2)cc1` (racemic): the inhibition in assay [1] came out at 16%; in assay [2], 74%; in assay [3], 64%; in assay [4], 60%; in [5], 64%; in [6], 66%. For the same molecule, the inhibition in assay [7] came out at 90%; in assay [8] it was 16%; in assay [9], 64%.

`c1ccc(C2CCNC3(CCN(c4ncnc5[nH]cnc45)CC3)C2)cc1` (racemic): the inhibition in assay [1] was 13%; in assay [2] it was 54%; in assay [3] it was 76%; in assay [4] it was 73%; in [5], 76%; in [6] it was 39%. The inhibition in [7] stood at 85%; in assay [8], 39%; in assay [9], 66%.
